According to ChEMBL document CHEMBL4354843, “Structure-Based Design of a Potent and Selective Covalent Inhibitor for SRC Kinase That Targets a P-Loop Cysteine” (J Med Chem, 2020):

How the values were obtained:
[1] = tested on: Hepatocyte growth factor receptor (Homo sapiens), P08581 [M1250T]; experiment: Binding affinity to human partial length MET M1250T mutant (D1010 to S1367 residues) expressed in bacterial expression system assessed as residual binding level at 1 uM by Kinomescan method relative to control
Method in brief: (§1)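 KinomeScan active site-directed competition binding panel (468 kinases), compound tested at 1 μM. Result expressed as remaining kinase signal versus DMSO control (percent of control).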

[2] = molecular target: Serine/threonine-protein kinase WNK4 (Homo sapiens) (UniProt Q96J92); experiment: Binding affinity to wild-type human partial length WNK4 (A31 to D461 residues) expressed in mammalian expression system assessed as residual binding level at 1 uM by Kinomescan method relative to control
Method in brief: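 Active site-directed competition binding panel (KinomeScan, 468 kinases). Test compound at 1 μM. Read-out is kinase binding remaining versus DMSO control, expressed as percent of control. Scores above 35% are treated as weak binding.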

[3] = molecular target: Vascular endothelial growth factor receptor 3 (Homo sapiens) (UniProt P35916); experiment: Binding affinity to wild-type human partial length FLT4 (E821 to E1196 residues) expressed in bacterial expression system assessed as residual binding level at 1 uM by Kinomescan method relative to control
[4] = molecular target: Dual specificity tyrosine-phosphorylation-regulated kinase 1B (Homo sapiens) (UniProt Q9Y463); experiment: Binding affinity to wild-type human full length DYRK1B (M1 to S629 residues) expressed in bacterial expression system assessed as residual binding level at 1 uM by Kinomescan method relative to control
Method in brief: (§2)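 Active-site-directed KinomeScan competition binding panel covering 468 kinases, compound tested at 1 μM. Each readout is the kinase signal remaining with compound, expressed as a percentage of the DMSO control. […]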

[5] = molecular target: Cyclin-dependent kinase 13 (Homo sapiens) (UniProt Q14004); experiment: Binding affinity to wild-type human partial length CDC2L5 (H675 to S1054 residues) expressed in mammalian expression system assessed as residual binding level at 1 uM by Kinomescan method relative to control
[6] = tested on: Phosphatidylinositol 4,5-bisphosphate 3-kinase catalytic subunit alpha isoform (Homo sapiens), P42336 [E542K]; experiment: Binding affinity to human partial length PIK3CA E542K mutant (R108 to N1068 residues) expressed in mammalian expression system assessed as residual binding level at 1 uM by Kinomescan method relative to control; method in brief: as §1
[7] = molecular target: cAMP-dependent protein kinase catalytic subunit alpha (Homo sapiens) (UniProt P17612); experiment: Binding affinity to wild-type human partial length PKAC-alpha (G10 to F351 residues) expressed in bacterial expression system assessed as residual binding level at 1 uM by Kinomescan method relative to control
[8] = tested on: Epidermal growth factor receptor (Homo sapiens), P00533 [L858R,T790M]; experiment: Binding affinity to human partial length EGFR L858R/T790M double mutant (R669 to V1011 residues) expressed in mammalian expression system assessed as residual binding level at 1 uM by Kinomescan method relative to control; method in brief: as §1
[9] = molecular target: Tyrosine-protein kinase JAK1 (Homo sapiens) (UniProt P23458); experiment: Binding affinity to wild-type human partial length JAK1 JH1 catalytic domain (V856 to K1154 residues) expressed in bacterial expression system assessed as residual binding level at 1 uM by Kinomescan method relative to control
[10] = molecular target: Cyclin-dependent kinase 9 (Homo sapiens) (UniProt P50750); experiment: Binding affinity to wild-type human full length CDK9 (M1 to F372 residues) expressed in bacterial expression system assessed as residual binding level at 1 uM by Kinomescan method relative to control; method in brief: as §2
[11] = molecular target: Dual specificity mitogen-activated protein kinase kinase 5 (Homo sapiens) (UniProt Q13163); experiment: Binding affinity to wild-type human partial length MEK5 (L98 to P448 residues) expressed in mammalian expression system assessed as residual binding level at 1 uM by Kinomescan method relative to control
Method in brief: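 Active-site-directed competition binding panel of 468 kinases (KinomeScan), compound at 1 μM. The read-out is kinase remaining bound, given as a percentage of the DMSO control. […]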

[12] = molecular target: Serine/threonine-protein kinase D1 (Homo sapiens) (UniProt Q15139); experiment: Binding affinity to wild-type human partial length PRKD1 (G551 to E870 residues) expressed in bacterial expression system assessed as residual binding level at 1 uM by Kinomescan method relative to control
[13] = molecular target: Serine/threonine-protein kinase RIO3 (Homo sapiens) (UniProt O14730); experiment: Binding affinity to wild-type human full length RIOK3 (M1 to E519 residues) expressed in bacterial expression system assessed as residual binding level at 1 uM by Kinomescan method relative to control
Method in brief: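 Active-site-directed competition binding screen across a 468-kinase panel, run with the test compound at 1 μM. The read-out is the kinase signal remaining relative to a DMSO control, reported as a percentage. […]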

[14] = molecular target: Mitogen-activated protein kinase kinase kinase kinase 5 (Homo sapiens) (UniProt Q9Y4K4); experiment: Binding affinity to wild-type human partial length MAP4K5 (M1 to P297 residues) expressed in bacterial expression system assessed as residual binding level at 1 uM by Kinomescan method relative to control
[15] = molecular target: Tyrosine-protein kinase JAK1 (Homo sapiens) (UniProt P23458); experiment: Binding affinity to wild-type human partial length JAK1 JH2 pseudokinase domain (R537 to D855 residues) expressed in mammalian expression system assessed as residual binding level at 1 uM by Kinomescan method relative to control
[16] = molecular target: Mitogen-activated protein kinase 10 (Homo sapiens) (UniProt P53779); experiment: Binding affinity to wild-type human partial length JNK3 (V28 to Q422 residues) expressed in mammalian expression system assessed as residual binding level at 1 uM by Kinomescan method relative to control
[17] = molecular target: RAC-beta serine/threonine-protein kinase (Homo sapiens) (UniProt P31751); experiment: Binding affinity to wild-type human partial length AKT2 expressed in bacterial expression system assessed as residual binding level at 1 uM by Kinomescan method relative to control
[18] = molecular target: Phosphatidylinositol 4,5-bisphosphate 3-kinase catalytic subunit gamma isoform (Homo sapiens) (UniProt P48736); experiment: Binding affinity to wild-type human partial length PIK3CG (S144 to A1102 residues) expressed in mammalian expression system assessed as residual binding level at 1 uM by Kinomescan method relative to control
[19] = molecular target: Myosin-IIIa (Homo sapiens) (UniProt Q8NEV4); experiment: Binding affinity to wild-type human partial length MYO3A (M1 to K338 residues) expressed in bacterial expression system assessed as residual binding level at 1 uM by Kinomescan method relative to control
[20] = molecular target: Serine/threonine-protein kinase 24 (Homo sapiens) (UniProt Q9Y6E0); experiment: Binding affinity to wild-type human partial length MST3 (A30 to S311 residues) expressed in bacterial expression system assessed as residual binding level at 1 uM by Kinomescan method relative to control
[21] = tested on: Serine/threonine-protein kinase B-raf (Homo sapiens), P15056 [V600E]; experiment: Binding affinity to human partial length BRAF V600E mutant (S429 to E741 residues) expressed in mammalian expression system assessed as residual binding level at 1 uM by Kinomescan method relative to control; method in brief: as §1
Serine/threonine-protein kinase B-raf (Homo sapiens), P15056 [V600E], sequence (P15056 whole entry V600E, the tested form may be a part): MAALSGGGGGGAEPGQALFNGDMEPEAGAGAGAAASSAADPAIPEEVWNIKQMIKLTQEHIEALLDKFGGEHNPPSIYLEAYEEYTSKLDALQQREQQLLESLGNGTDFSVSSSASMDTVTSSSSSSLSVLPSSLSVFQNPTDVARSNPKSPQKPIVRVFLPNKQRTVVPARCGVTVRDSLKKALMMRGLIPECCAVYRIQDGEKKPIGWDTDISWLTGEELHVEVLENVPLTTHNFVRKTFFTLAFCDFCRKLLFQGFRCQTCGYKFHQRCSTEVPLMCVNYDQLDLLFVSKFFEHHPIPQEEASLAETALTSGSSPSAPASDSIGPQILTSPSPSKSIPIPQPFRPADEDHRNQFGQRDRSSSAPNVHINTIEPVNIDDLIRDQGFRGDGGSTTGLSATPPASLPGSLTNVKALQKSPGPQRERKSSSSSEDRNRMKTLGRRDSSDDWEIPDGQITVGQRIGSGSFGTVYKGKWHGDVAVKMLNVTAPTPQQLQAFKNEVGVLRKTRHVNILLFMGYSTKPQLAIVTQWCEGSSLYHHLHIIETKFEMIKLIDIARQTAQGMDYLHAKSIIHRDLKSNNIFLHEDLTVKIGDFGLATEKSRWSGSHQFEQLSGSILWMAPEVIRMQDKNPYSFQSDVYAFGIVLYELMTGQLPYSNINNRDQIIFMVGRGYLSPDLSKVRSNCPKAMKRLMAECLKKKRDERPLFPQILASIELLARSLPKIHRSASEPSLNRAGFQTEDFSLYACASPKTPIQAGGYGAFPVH

Tyrosine-protein kinase JAK1 (Homo sapiens), sequence (P23458 whole entry, the tested form may be a part): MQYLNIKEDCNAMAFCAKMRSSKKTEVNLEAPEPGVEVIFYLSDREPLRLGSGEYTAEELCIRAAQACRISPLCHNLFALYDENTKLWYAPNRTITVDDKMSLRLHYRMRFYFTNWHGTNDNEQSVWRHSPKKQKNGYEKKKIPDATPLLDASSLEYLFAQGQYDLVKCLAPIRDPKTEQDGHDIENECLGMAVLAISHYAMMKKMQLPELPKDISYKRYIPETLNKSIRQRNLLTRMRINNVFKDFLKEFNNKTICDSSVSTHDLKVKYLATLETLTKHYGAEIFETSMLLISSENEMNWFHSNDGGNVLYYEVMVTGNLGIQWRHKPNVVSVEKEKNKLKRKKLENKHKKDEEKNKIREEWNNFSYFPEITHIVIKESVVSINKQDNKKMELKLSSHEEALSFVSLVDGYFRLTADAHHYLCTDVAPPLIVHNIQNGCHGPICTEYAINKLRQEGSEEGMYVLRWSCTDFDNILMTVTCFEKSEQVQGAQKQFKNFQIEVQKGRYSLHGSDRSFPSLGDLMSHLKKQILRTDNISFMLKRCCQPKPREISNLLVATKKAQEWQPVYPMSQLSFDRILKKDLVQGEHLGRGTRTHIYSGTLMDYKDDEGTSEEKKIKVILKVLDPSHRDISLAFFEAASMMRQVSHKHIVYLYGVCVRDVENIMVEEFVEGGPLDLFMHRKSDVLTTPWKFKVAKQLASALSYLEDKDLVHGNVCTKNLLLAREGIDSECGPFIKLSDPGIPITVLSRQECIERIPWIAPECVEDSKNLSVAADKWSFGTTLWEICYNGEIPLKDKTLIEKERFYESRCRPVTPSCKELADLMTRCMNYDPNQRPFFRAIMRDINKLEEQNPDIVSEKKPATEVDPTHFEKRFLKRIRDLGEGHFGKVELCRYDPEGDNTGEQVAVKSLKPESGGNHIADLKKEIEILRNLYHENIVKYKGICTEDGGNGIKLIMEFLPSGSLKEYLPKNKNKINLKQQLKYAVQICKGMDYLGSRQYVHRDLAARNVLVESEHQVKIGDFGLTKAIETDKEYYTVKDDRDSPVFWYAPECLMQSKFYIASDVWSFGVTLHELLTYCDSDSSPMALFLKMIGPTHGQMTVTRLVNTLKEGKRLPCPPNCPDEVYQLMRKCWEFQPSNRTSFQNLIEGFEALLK
Mitogen-activated protein kinase kinase kinase kinase 5 (Homo sapiens), sequence (Q9Y4K4 whole entry, looked up, the tested form may be a part): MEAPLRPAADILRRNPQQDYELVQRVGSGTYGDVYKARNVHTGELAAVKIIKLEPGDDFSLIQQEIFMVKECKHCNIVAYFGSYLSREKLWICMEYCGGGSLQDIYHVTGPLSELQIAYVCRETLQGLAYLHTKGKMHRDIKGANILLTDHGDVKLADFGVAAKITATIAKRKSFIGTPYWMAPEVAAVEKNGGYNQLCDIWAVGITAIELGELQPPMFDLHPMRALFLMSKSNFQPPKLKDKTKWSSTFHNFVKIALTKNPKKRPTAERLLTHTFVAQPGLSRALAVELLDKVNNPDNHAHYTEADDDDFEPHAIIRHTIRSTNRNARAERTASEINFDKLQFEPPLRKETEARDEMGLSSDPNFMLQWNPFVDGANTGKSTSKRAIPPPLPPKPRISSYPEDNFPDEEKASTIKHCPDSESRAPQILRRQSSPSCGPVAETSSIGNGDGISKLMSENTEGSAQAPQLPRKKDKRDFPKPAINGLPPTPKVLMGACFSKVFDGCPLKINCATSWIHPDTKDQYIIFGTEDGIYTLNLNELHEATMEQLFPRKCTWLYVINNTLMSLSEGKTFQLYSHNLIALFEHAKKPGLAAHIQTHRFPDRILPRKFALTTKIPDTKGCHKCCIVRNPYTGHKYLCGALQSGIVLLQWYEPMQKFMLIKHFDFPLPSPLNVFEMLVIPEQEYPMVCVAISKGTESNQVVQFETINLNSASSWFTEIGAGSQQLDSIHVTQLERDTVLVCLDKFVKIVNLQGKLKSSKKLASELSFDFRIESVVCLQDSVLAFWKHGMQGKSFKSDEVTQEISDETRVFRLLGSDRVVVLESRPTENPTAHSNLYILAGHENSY
Serine/threonine-protein kinase 24 (Homo sapiens), sequence (Q9Y6E0 whole entry, looked up, the tested form may be a part): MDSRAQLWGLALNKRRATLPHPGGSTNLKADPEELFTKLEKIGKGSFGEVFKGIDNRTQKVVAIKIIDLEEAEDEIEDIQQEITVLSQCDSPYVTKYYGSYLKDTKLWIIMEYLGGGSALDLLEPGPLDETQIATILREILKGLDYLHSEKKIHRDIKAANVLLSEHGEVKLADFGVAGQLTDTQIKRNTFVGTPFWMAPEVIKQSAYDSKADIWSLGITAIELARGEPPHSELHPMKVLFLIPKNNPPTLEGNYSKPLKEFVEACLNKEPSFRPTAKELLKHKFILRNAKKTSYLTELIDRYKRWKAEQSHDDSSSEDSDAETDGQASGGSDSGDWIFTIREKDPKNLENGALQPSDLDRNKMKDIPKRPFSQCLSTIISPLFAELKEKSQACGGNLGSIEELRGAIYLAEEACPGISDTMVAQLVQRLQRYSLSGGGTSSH
Mitogen-activated protein kinase 10 (Homo sapiens), sequence (P53779 whole entry, the tested form may be a part): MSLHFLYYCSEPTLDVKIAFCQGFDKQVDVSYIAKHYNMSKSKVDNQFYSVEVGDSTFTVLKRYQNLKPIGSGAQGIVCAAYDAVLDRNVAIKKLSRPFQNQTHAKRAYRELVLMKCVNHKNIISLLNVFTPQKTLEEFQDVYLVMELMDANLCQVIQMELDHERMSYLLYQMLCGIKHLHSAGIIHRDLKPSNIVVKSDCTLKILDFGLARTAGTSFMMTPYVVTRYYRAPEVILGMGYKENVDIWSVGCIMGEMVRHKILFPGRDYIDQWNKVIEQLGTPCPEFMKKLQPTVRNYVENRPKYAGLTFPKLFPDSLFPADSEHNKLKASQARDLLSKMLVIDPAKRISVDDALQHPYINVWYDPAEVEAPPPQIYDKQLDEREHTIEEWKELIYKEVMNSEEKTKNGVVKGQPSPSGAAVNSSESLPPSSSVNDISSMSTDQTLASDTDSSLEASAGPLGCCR
RAC-beta serine/threonine-protein kinase (Homo sapiens), sequence (P31751 whole entry, the tested form may be a part, canonical isoform): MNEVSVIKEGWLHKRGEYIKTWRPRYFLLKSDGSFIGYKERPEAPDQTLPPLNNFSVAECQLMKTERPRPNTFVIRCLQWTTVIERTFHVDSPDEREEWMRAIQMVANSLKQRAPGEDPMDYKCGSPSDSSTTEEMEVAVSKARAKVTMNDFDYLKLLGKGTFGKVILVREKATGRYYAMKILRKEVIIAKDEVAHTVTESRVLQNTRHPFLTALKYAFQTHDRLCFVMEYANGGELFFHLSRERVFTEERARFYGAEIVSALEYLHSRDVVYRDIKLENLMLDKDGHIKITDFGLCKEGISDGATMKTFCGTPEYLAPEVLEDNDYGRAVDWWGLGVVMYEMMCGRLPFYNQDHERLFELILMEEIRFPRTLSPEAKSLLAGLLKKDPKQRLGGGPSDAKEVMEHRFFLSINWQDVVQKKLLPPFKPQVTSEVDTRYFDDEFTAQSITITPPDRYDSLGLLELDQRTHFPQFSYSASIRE
Serine/threonine-protein kinase D1 (Homo sapiens), sequence (Q15139 whole entry, the tested form may be a part): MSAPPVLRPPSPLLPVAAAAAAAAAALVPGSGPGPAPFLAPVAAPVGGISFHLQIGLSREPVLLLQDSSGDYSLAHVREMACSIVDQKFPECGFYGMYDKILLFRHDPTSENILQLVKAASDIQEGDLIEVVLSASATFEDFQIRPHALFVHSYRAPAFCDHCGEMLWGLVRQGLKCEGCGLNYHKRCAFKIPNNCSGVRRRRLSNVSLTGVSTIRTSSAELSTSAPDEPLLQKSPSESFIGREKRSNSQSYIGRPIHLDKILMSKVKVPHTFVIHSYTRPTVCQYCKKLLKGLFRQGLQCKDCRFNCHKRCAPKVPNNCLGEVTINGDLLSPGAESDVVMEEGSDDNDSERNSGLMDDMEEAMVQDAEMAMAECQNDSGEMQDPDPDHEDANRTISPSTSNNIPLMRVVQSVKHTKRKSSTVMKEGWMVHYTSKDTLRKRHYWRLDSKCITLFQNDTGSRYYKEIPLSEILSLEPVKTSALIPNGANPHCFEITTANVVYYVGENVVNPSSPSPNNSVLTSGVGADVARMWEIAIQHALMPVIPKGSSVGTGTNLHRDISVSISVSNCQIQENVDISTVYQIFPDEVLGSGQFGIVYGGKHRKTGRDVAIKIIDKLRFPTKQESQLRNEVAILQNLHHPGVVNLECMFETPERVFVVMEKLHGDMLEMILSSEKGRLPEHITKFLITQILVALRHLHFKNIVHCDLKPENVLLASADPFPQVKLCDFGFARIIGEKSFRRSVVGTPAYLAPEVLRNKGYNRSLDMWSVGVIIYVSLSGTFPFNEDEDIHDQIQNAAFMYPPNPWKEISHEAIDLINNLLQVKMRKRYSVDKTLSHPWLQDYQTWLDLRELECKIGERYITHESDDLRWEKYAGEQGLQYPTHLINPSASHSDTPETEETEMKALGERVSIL

## C=CC(=O)Nc1ccccc1Nc1nc(Nc2ccc(N3CCN(C)CC3)cc2)ncc1C(=O)Nc1c(C)cccc1Cl
[1]
  Activity: 100%
[2]
  Activity: 97%
[3]
  Activity: 100%
[4]
  Activity: 74%
[5]
  Activity: 92%
[6]
  Activity: 100%
[7]
  Activity: 100%
[8]
  Activity: 100%
[9]
  Activity: 100%
[10]
  Activity: 100%
[11]
  Activity: 81%
[12]
  Activity: 100%
[13]
  Activity: 92%
[14]
  Activity: 100%
[15]
  Activity: 100%
[16]
  Activity: 100%
[17]
  Activity: 100%
[18]
  Activity: 100%
[19]
  Activity: 100%
[20]
  Activity: 100%
[21]
  Activity: 100%
